Experimental data as given in ChEMBL document CHEMBL3124843, “Synthesis, cytostatic, antimicrobial, and anti-HCV activity of 6-substituted 7-(het)aryl-7-deazapurine ribonucleosides” (J Med Chem, 2014).
Calls of active or inactive are those of the source. How the calls were made is not given here.

How the values were obtained:
[1] = Antiproliferative activity against human HeLaS3 cells after 72 hrs by XTT assay; assay type: functional, cell-based; conditions: HeLa S3, 72 h
Summary of the method: (§1)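 Antiproliferative test on HL-60 promyelocytic leukemia and HeLa S3 cervical carcinoma cells growing in liquid suspension.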

BJ = experiment: Cytostatic activity against human BJ cells after 72 hrs by MTT assay; assay type: ADME, cell-based
Summary of the method: (§2)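 IC50 is the concentration that cuts cell growth by 50%, read by quantitative metabolic MTT staining after a 3-day treatment. The resistant sublines were made by raising the concentration of the cytotoxic drug step by step. CEM-DNR-bulk (daunorubicin-selected) stably overexpresses mrp-1. K562-TAX (paclitaxel-selected) expresses only mdr-1. HCT116p53−/− carries null p53 alleles. BJ and MRC-5 are nonmalignant fibroblasts.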

HCT-116 [2] = experiment: Cytostatic activity against p53-deficient human HCT116 cells after 72 hrs by MTT assay; assay type: functional, cell-based; conditions: HCT-116, 72 h; summary of the method: as §2
Hepatitis C virus [3] = experiment: Antiviral activity against Hepatitis C virus subtype 2a infected in human HuH7 cells; assay type: functional, organism-based, Hepacivirus hominis; conditions: genotype 2a, Huh-7
Candida albicans = experiment: Antifungal activity against Candida albicans after 48 hrs; assay type: functional, organism-based
A549 = experiment: Cytostatic activity against human A549 cells after 72 hrs by MTT assay; assay type: functional, cell-based; conditions: A549, 72 h; summary of the method: as §2
MRC5 = experiment: Cytostatic activity against human MRC5 cells after 72 hrs by MTT assay; assay type: ADME, cell-based; conditions: MRC5, 72 h; summary of the method: as §2
K562 [4] = experiment: Cytostatic activity against paclitaxel-resistant human K562 cells after 72 hrs by MTT assay; assay type: functional, cell-based; conditions: K562, 72 h; summary of the method: as §2
[5] = Cytotoxicity against human HuH7 cells infected with Hepatitis C virus subtype 1b; assay type: cell-based, Huh-7
Escherichia coli [6] = experiment: Antibacterial activity against multi-resistant Escherichia coli C/16702 after 24 hrs; assay type: functional, organism-based
Escherichia coli [7] = experiment: Antibacterial activity against Escherichia coli CCM 3954 after 24 hrs; assay type: functional, organism-based
HCT-116 [8] = experiment: Cytostatic activity against human HCT116 cells after 72 hrs by MTT assay; assay type: functional, cell-based; conditions: HCT-116, 72 h; summary of the method: as §2
HL-60 = experiment: Antiproliferative activity against human HL60 cells after 72 hrs by XTT assay; assay type: functional, cell-based; conditions: HL-60, 72 h; summary of the method: as §1
K562 [9] = experiment: Cytostatic activity against human K562 cells after 72 hrs by MTT assay; assay type: functional, cell-based; conditions: K562, 72 h; summary of the method: as §2
Pichia kudriavzevii = experiment: Antifungal activity against Candida crusei after 48 hrs; assay type: functional, organism-based
Candida tropicalis = experiment: Antifungal activity against Candida tropicalis after 48 hrs; assay type: functional, organism-based
[10] = Cytotoxicity against human HuH7 cells infected with Hepatitis C virus subtype 2a; assay type: cell-based, Huh-7
[11] = tested on: Staphylococcus haemolyticus; experiment: Antibacterial activity against methicillin-resistant Staphylococcus haemolyticus A/16568 after 24 hrs; assay type: functional, organism-based
Enterococcus faecalis = experiment: Antibacterial activity against Enterococcus faecalis CCM 4224 after 24 hrs; assay type: functional, organism-based
CCRF-CEM = experiment: Cytostatic activity against human CCRF-CEM cells after 72 hrs by MTT assay; assay type: functional, cell-based; summary of the method: as §2
Staphylococcus aureus [12] = experiment: Antibacterial activity against Staphylococcus aureus CCM 3953 after 24 hrs; assay type: functional, organism-based
[13] = Cytostatic activity against human CEM-DNR-bulk cells after 72 hrs by MTT assay; assay type: functional, cell-based; summary of the method: as §2
HepG2 = experiment: Antiproliferative activity against human HepG2 cells after 72 hrs by XTT assay; assay type: functional, cell-based; conditions: HepG2, 72 h
Pseudomonas aeruginosa [14] = experiment: Antibacterial activity against multi-resistant Pseudomonas aeruginosa A/16575 after 24 hrs; assay type: functional, organism-based
Candida parapsilosis = experiment: Antifungal activity against Candida parapsilosis after 48 hrs; assay type: functional, organism-based
Staphylococcus aureus [15] = experiment: Antibacterial activity against methicillin-resistant Staphylococcus aureus MRSA 4591 after 24 hrs; assay type: functional, organism-based
Hepatitis C virus [16] = experiment: Antiviral activity against Hepatitis C virus subtype 1b infected in human HuH7 cells; assay type: functional, organism-based, Hepacivirus hominis; conditions: genotype 1b, Huh-7
Pseudomonas aeruginosa [17] = experiment: Antibacterial activity against Pseudomonas aeruginosa CCM 3955 after 24 hrs; assay type: functional, organism-based

Row | SMILES | IC50 [1] [µM] | IC50 (BJ) [µM] | IC50 (HCT-116 [2]) [µM] | EC50 (Hepatitis C virus [3]) [µM] | Activity (Candida albicans) | IC50 (A549) [µM] | IC50 (MRC5) [µM] | IC50 (K562 [4]) [µM] | CC50 [5] [µM] | Activity (Escherichia coli [6]) | Activity (Escherichia coli [7]) | IC50 (HCT-116 [8]) [µM] | IC50 (HL-60) [µM] | IC50 (K562 [9]) [µM] | Activity (Pichia kudriavzevii) | Activity (Candida tropicalis) | CC50 [10] [µM] | Activity [11] | Activity (Enterococcus faecalis) | IC50 (CCRF-CEM) [µM] | other results
1 | COc1ncnc2c1c(-c1cc3ccccc3o1)cn2[C@@H]1O[C@H](CO)[C@@H](O)[C@H]1O | 9.24 | 22.4 | 14.5 | 10.2 | inactive | 17.7 | 65.6 | 13.1 | > 44 | inactive | inactive | 13.8 | 4.47 | 20.9 | inactive | inactive | > 44 | inactive | inactive | 5.37 | Activity (Staphylococcus aureus [12]): inactive; IC50 [13]: 10.8 µM; IC50 (HepG2): > 20 µM; Activity (Pseudomonas aeruginosa [14]): inactive; Activity (Candida parapsilosis): inactive; Activity (Staphylococcus aureus [15]): inactive; EC50 (Hepatitis C virus [16]): 2.64 µM; Activity (Pseudomonas aeruginosa [17]): inactive
2 | COc1nc(N)nc2c1c(-c1ccccc1)cn2[C@@H]1O[C@H](CO)[C@@H](O)[C@H]1O | > 20 | > 100 | > 20 | > 44 | inactive | > 20 | > 100 | > 20 | > 44 | inactive | inactive | > 20 | > 20 | > 20 | inactive | inactive | > 44 | inactive | inactive | > 20 | Activity (Staphylococcus aureus [12]): inactive; IC50 [13]: > 20 µM; IC50 (HepG2): > 20 µM; Activity (Pseudomonas aeruginosa [14]): inactive; Activity (Candida parapsilosis): inactive; Activity (Staphylococcus aureus [15]): inactive; EC50 (Hepatitis C virus [16]): > 44 µM; Activity (Pseudomonas aeruginosa [17]): inactive
3 | Nc1nc2c(c(-c3ccco3)cn2[C@@H]2O[C@H](CO)[C@@H](O)[C@H]2O)c(=O)[nH]1 | > 20 | > 100 | > 20 | > 44 | inactive | > 20 | > 100 | > 20 | > 44 | inactive | inactive | > 20 | > 20 | > 20 | inactive | inactive | > 44 | inactive | inactive | > 20 | Activity (Staphylococcus aureus [12]): inactive; IC50 [13]: > 20 µM; IC50 (HepG2): > 20 µM; Activity (Pseudomonas aeruginosa [14]): inactive; Activity (Candida parapsilosis): inactive; Activity (Staphylococcus aureus [15]): inactive; EC50 (Hepatitis C virus [16]): > 44 µM; Activity (Pseudomonas aeruginosa [17]): inactive
4 | CNc1ncnc2c1c(-c1cccs1)cn2[C@@H]1O[C@H](CO)[C@@H](O)[C@H]1O | > 20 | > 100 | > 20 | > 44 | inactive | > 20 | > 100 | > 20 | > 44 | inactive | inactive | > 20 | > 20 | > 20 | inactive | inactive | > 44 | inactive | inactive | > 20 | Activity (Staphylococcus aureus [12]): inactive; IC50 [13]: > 20 µM; IC50 (HepG2): > 20 µM; Activity (Pseudomonas aeruginosa [14]): inactive; Activity (Candida parapsilosis): inactive; Activity (Staphylococcus aureus [15]): inactive; EC50 (Hepatitis C virus [16]): > 44 µM; Activity (Pseudomonas aeruginosa [17]): inactive
5 | COc1ncnc2c1ccn2[C@@H]1O[C@H](CO)[C@@H](O)[C@H]1O | > 20 | > 100 | > 20 | > 44 | inactive | > 20 | > 100 | > 20 | > 44 | inactive | inactive | > 20 | > 20 | > 20 | inactive | inactive | > 44 | inactive | inactive | > 20 | Activity (Staphylococcus aureus [12]): inactive; IC50 [13]: > 20 µM; IC50 (HepG2): > 20 µM; Activity (Pseudomonas aeruginosa [14]): inactive; Activity (Candida parapsilosis): inactive; Activity (Staphylococcus aureus [15]): inactive; EC50 (Hepatitis C virus [16]): > 44 µM; Activity (Pseudomonas aeruginosa [17]): inactive
6 | Nc1nc(N)c2c(-c3cc4ccccc4o3)cn([C@@H]3O[C@H](CO)[C@@H](O)[C@H]3O)c2n1 | > 20 | > 100 | 14 | 11.5 | inactive | > 20 | 78.5 | > 20 | > 44 | inactive | inactive | > 20 | > 15 | 18.6 | inactive | inactive | > 44 | inactive | inactive | > 20 | Activity (Staphylococcus aureus [12]): inactive; IC50 [13]: > 20 µM; IC50 (HepG2): > 20 µM; Activity (Pseudomonas aeruginosa [14]): inactive; Activity (Candida parapsilosis): inactive; Activity (Staphylococcus aureus [15]): inactive; EC50 (Hepatitis C virus [16]): 5.58 µM; Activity (Pseudomonas aeruginosa [17]): inactive
7 | Cc1ncnc2c1c(-c1ccccc1)cn2[C@@H]1O[C@H](CO)[C@@H](O)[C@H]1O | > 20 | > 100 | 95.3 | > 44 | inactive | > 20 | > 100 | > 20 | > 44 | inactive | inactive | > 100 | > 20 | > 20 | inactive | inactive | > 44 | inactive | inactive | > 20 | Activity (Staphylococcus aureus [12]): inactive; IC50 [13]: > 20 µM; IC50 (HepG2): > 20 µM; Activity (Pseudomonas aeruginosa [14]): inactive; Activity (Candida parapsilosis): inactive; Activity (Staphylococcus aureus [15]): inactive; EC50 (Hepatitis C virus [16]): 34.8 µM; Activity (Pseudomonas aeruginosa [17]): inactive
8 | CNc1ncnc2c1c(-c1ccsc1)cn2[C@@H]1O[C@H](CO)[C@@H](O)[C@H]1O | > 20 | > 100 | > 20 | > 44 | inactive | > 20 | > 100 | > 20 | > 44 | inactive | inactive | > 20 | > 20 | > 20 | inactive | inactive | > 44 | inactive | inactive | > 20 | Activity (Staphylococcus aureus [12]): inactive; IC50 [13]: > 20 µM; IC50 (HepG2): > 20 µM; Activity (Pseudomonas aeruginosa [14]): inactive; Activity (Candida parapsilosis): inactive; Activity (Staphylococcus aureus [15]): inactive; EC50 (Hepatitis C virus [16]): > 44 µM; Activity (Pseudomonas aeruginosa [17]): inactive
9 | Cc1nc(N)c2c(-c3ccsc3)cn([C@@H]3O[C@H](CO)[C@@H](O)[C@H]3O)c2n1 | > 20 | > 100 | > 20 | > 44 | inactive | > 20 | > 100 | > 20 | > 44 | inactive | inactive | > 20 | > 20 | > 20 | inactive | inactive | > 44 | inactive | inactive | > 20 | Activity (Staphylococcus aureus [12]): inactive; IC50 [13]: > 20 µM; IC50 (HepG2): > 20 µM; Activity (Pseudomonas aeruginosa [14]): inactive; Activity (Candida parapsilosis): inactive; Activity (Staphylococcus aureus [15]): inactive; EC50 (Hepatitis C virus [16]): 28.7 µM; Activity (Pseudomonas aeruginosa [17]): inactive
